Reference: ChEMBL document CHEMBL1139890, “Cucurbitane glycosides from the fruits of Siraitia gros venorii and their inhibitory effects on Epstein-Barr virus activation” (2007)

How the values were obtained:
[1] = tested on: Human gammaherpesvirus 4; test: Inhibitory effect on TPA-induced Epstein-Barr virus early antigen activation in Raji cells at 1000 mol ratio/32 pmol TPA relative to TPA; format: functional; parameters: scale not given: the % may be the effect or the level left
Summary of the method: (§1)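 Raji cells induced with TPA at 32 pmol (20 ng), taken as 100%. Compounds given as molar ratio to TPA. EBV-EA induction is scored against this TPA-only positive control. Raji cell viability is reported as a percentage. IC50 is the molar ratio to TPA giving 50% inhibition of the positive control.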

[2] = tested on: Human gammaherpesvirus 4; test: Inhibitory effect on TPA-induced Epstein-Barr virus early antigen activation in Raji cells at 500 mol ratio/32 pmol TPA relative to TPA; format: functional; parameters: scale not given: the % may be the effect or the level left; summary of the method: as §1
[3] = tested on: Human gammaherpesvirus 4; test: Inhibitory effect on TPA-induced Epstein-Barr virus early antigen activation in Raji cells at 100 mol ratio/32 pmol TPA relative to TPA; format: functional; parameters: scale not given: the % may be the effect or the level left; summary of the method: as §1
[4] = tested on: Human gammaherpesvirus 4; test: Inhibitory effect on TPA-induced Epstein-Barr virus early antigen activation in Raji cells at 10 mol ratio/32 pmol TPA relative to TPA; format: functional; parameters: scale not given: the % may be the effect or the level left; summary of the method: as §1
[5] = tested on: Raji; test: Cell viability of Raji cells at 1000 mol ratio/32 pmol TPA; format: functional, Homo sapiens; summary of the method: as §1
[6] = Inhibitory ratio on NOR1-induced NO activation in human Chang liver cells assessed as nitric oxide scavenging activity relative to NOR1; format: functional
Summary of the method: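 Chang liver cells (normal human hepatic cells) were used with NOR 1, an NO donor, as the NO source. Compounds were tested at 350 nmol. Scavenging of NO generated by NOR 1 is given as an inhibitory ratio. The ratio for NOR 1 alone (positive control, 350 nm) is set at 1.0.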

Compound `C[C@H](CC[C@@H](O[C@@H]1O[C@H](CO[C@@H]2O[C@H](CO)[C@@H](O)[C@H](O)[C@H]2O)[C@@H](O)[C@H](O)[C@H]1O)C(C)(C)O)[C@H]1CC[C@@]2(C)[C@@H]3CC=C4[C@@H](CC[C@H](O[C@@H]5O[C@H](CO)[C@@H](O)[C@H](O)[C@H]5O)C4(C)C)[C@]3(C)CC[C@]12C` has an Activity [1] of 10.6%, an Activity [2] of 25.7% and an Activity [3] of 81.9%. It also gave an Activity [4] of 100%, an Activity [5] of 70% and a Ratio [6] of 1.5.
`C[C@H](CC[C@@H](O)C(C)(C)O[C@@H]1O[C@H](CO)[C@@H](O)[C@H](O)[C@H]1O)[C@H]1CC[C@@]2(C)[C@@H]3CC=C4[C@@H](CC[C@H](O[C@@H]5O[C@H](CO)[C@@H](O)[C@H](O)[C@H]5O)C4(C)C)[C@]3(C)[C@H](O)C[C@]12C` [MOGROSIDE II B] gave an Activity [1] of 7.2%, an Activity [2] of 26% and an Activity [3] of 76%. It also gave an Activity [4] of 100%, an Activity [5] of 70% and a Ratio [6] of 1.5.
Compound `CC1(C)[C@@H](O[C@H]2O[C@H](C(=O)O)[C@@H](O)[C@H](O)[C@H]2O[C@@H]2O[C@H](C(=O)O)[C@@H](O)[C@H](O)[C@H]2O)CC[C@]2(C)[C@H]3C(=O)C=C4[C@@H]5C[C@@](C)(C(=O)O)CC[C@]5(C)CC[C@@]4(C)[C@]3(C)CC[C@@H]12` [GLYCYRRHIZIN] has a Ratio [6] of 2.2.
Compound `C[C@H](CC[C@@H](O[C@@H]1O[C@H](CO)[C@@H](O)[C@H](O)[C@H]1O)C(C)(C)O)[C@H]1CC[C@@]2(C)[C@@H]3C(=O)C=C4[C@@H](CC[C@H](O[C@@H]5O[C@H](CO)[C@@H](O)[C@H](O)[C@H]5O)C4(C)C)[C@]3(C)[C@H](O)C[C@]12C` has an Activity [1] of 7.7%, an Activity [2] of 24.4% and an Activity [3] of 80.8%. For the same compound, the Activity [4] was 100%, the Activity [5] was 70% and the Ratio [6] was 1.5.
Compound `CC1(C)N([O])C(c2ccc(C(=O)O)cc2)=[N+]([O-])C1(C)C` has a Ratio [6] of 8.
In the case of `C[C@H](CC[C@@H](O[C@@H]1O[C@H](CO[C@@H]2O[C@H](CO)[C@@H](O)[C@H](O)[C@H]2O)[C@@H](O)[C@H](O)[C@H]1O)C(C)(C)O)[C@H]1CC[C@@]2(C)[C@@H]3CC=C4[C@@H](CC[C@H](O)C4(C)C)[C@]3(C)C(=O)C[C@]12C`, the Activity [1] is reported as 8.5%, the Activity [2] is reported as 25% and the Activity [3] is reported as 80.6%. For the same compound, the Activity [4] was 100%, the Activity [5] was 70% and the Ratio [6] was 1.4.
With `C[C@H](CC[C@@H](O[C@@H]1O[C@H](CO)[C@@H](O)[C@H](O)[C@H]1O)C(C)(C)O)[C@H]1CC[C@@]2(C)[C@@H]3CC=C4[C@@H](CC[C@H](O[C@@H]5O[C@H](CO[C@@H]6O[C@H](CO)[C@@H](O)[C@H](O)[C@H]6O)[C@@H](O)[C@H](O)[C@H]5O)C4(C)C)[C@]3(C)[C@H](O)C[C@]12C` [MOGROSIDE III A2] the Activity [1] was 5.1%, the Activity [2] was 24% and the Activity [3] was 75.3%. It also gave an Activity [4] of 100%, an Activity [5] of 70% and a Ratio [6] of 1.5.
`CC1=C(/C=C/C(C)=C/C=C/C(C)=C/C=C/C=C(C)/C=C/C=C(C)/C=C/C2=C(C)CCCC2(C)C)C(C)(C)CCC1` [BETA CAROTENE] showed an Activity [1] of 8.6%, an Activity [4] of 100% and an Activity [5] of 70%.
Compound `C[C@H](CC[C@@H](O[C@@H]1O[C@H](CO[C@@H]2O[C@H](CO)[C@@H](O)[C@H](O)[C@H]2O)[C@@H](O)[C@H](O)[C@H]1O)C(C)(C)O)[C@H]1CC[C@@]2(C)[C@@H]3CC=C4[C@@H](CC[C@H](O[C@@H]5O[C@H](CO[C@@H]6O[C@H](CO)[C@@H](O)[C@H](O)[C@H]6O)[C@@H](O)[C@H](O)[C@H]5O)C4(C)C)[C@]3(C)C(=O)C[C@]12C` [11-OXOMOGROSIDE IV A] has an Activity [1] of 10.3%, an Activity [2] of 27.3% and an Activity [3] of 82.5%. It also gave an Activity [4] of 100%, an Activity [5] of 70% and a Ratio [6] of 1.4.
